Results published in ChEMBL document CHEMBL1121551, “Amino acid and dipeptide derivatives of daunorubicin. 2. Cellular pharmacology and antitumor activity on L1210 leukemic cells in vitro and in vivo” (1980).

How the values were obtained:
[1] = test system: Mus musculus; test: Chemotherapeutic activity was evaluated by measuring the percent increase in life span of female DBA2 mice intravenously inoculated with L1210 leukemia at 10 mg/kg/day, iv; format: functional
Method in brief: (§1)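 Female DBA2 mice given 10^4 L1210 cells iv on day 0; cells harvested from a 6- to 8-day-old ascitic L1210 form. Drug given iv on days 1 and 2 at the stated daily dose. Read-outs are % increase in life span and the number of mice alive on day 30 over the total.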

[2] = test system: Mus musculus; test: Chemotherapeutic activity was evaluated by measuring the percent increase in life span of female DBA2 mice intravenously inoculated with L1210 leukemia at 11 mg/kg/day, iv; format: functional; method in brief: as §1
[3] = test system: Mus musculus; test: Chemotherapeutic activity was evaluated by measuring the percent increase in life span of female DBA2 mice intravenously inoculated with L1210 leukemia at 12(mg/kg)/day, iv; format: functional; method in brief: as §1
[4] = test system: Mus musculus; test: Chemotherapeutic activity was evaluated by measuring mean tumor diameter on day 12 at 12(mg/kg)/day, sc; format: functional
[5] = test system: Mus musculus; test: Chemotherapeutic activity was evaluated by measuring the percent increase in life span of female DBA2 mice subcutaneously inoculated with L1210 leukemia at 12(mg/kg)/day, sc; format: functional
[6] = test system: Mus musculus; test: Chemotherapeutic activity was evaluated by measuring number of survivors on day 30 / total number of mice at 10 mg/kg/day, iv; 0/18; format: functional; method in brief: as §1
[7] = test system: Mus musculus; test: Chemotherapeutic activity was evaluated by measuring number of survivors on day 30 / total number of mice at 10 mg/kg/day, sc; 0/58; format: functional
[8] = test system: Mus musculus; test: Chemotherapeutic activity was evaluated by measuring number of survivors on day 30 / total number of mice at 11 mg/kg/day, iv; 0/37; format: functional; method in brief: as §1
[9] = test system: Mus musculus; test: Chemotherapeutic activity was evaluated by measuring number of survivors on day 30 / total number of mice at 11 mg/kg/day, sc; 3/37; format: functional
[10] = test system: Mus musculus; test: Chemotherapeutic activity was evaluated by measuring number of survivors on day 30 / total number of mice at 12(mg/kg)/day, iv; 6/34; format: functional; method in brief: as §1
[11] = test system: Mus musculus; test: Chemotherapeutic activity was evaluated by measuring number of survivors on day 30 / total number of mice at 12(mg/kg)/day, sc; 3/36; format: functional
[12] = test system: Mus musculus; test: Chemotherapeutic activity was evaluated by measuring percent change in weight on day 8 at 10 mg/kg/day, iv; format: functional
Method in brief: (§2)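 Female DBA2 mice were inoculated iv on day 0 with 10^4 L1210 leukemic cells. Drugs were given iv on days 1 and 2 at the stated daily dose. Percent body weight change was recorded on day 8, and weight loss served as the index of general toxicity.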

[13] = test system: Mus musculus; test: Chemotherapeutic activity was evaluated by measuring percent change in weight on day 8 at 10 mg/kg/day, sc; format: functional
Method in brief: (§3)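 Drugs were given iv on days 1 and 2 at the stated daily dose. Average tumor diameter was estimated daily with calipers, and body weight change was recorded on day 8. Results from several experiments are given as mean ± SD.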

[14] = test system: Mus musculus; test: Chemotherapeutic activity was evaluated by measuring percent change in weight on day 8 at 11 mg/kg/day, iv; format: functional; method in brief: as §2
[15] = test system: Mus musculus; test: Chemotherapeutic activity was evaluated by measuring percent change in weight on day 8 at 11 mg/kg/day, sc; format: functional; method in brief: as §3
[16] = test system: Mus musculus; test: Chemotherapeutic activity was evaluated by measuring percent change in weight on day 8 at 12(mg/kg)/day, iv; format: functional; method in brief: as §2
[17] = test system: Mus musculus; test: Chemotherapeutic activity was evaluated by measuring percent change in weight on day 8 at 12(mg/kg)/day, sc; format: functional
[18] = test system: Mus musculus; test: Chemotherapeutic activity was evaluated by measuring mean tumor diameter on day 8 at 10 mg/kg/day, iv
[19] = test system: Mus musculus; test: Chemotherapeutic activity was evaluated by measuring mean tumor diameter on day 8 at 11 mg/kg/day, iv
[20] = test system: Mus musculus; test: Chemotherapeutic activity was evaluated by measuring mean tumor diameter on day 12 at 10 mg/kg/day, iv
[21] = test system: Mus musculus; test: Chemotherapeutic activity was evaluated by measuring mean tumor diameter on day 12 at 11 mg/kg/day, iv
[22] = test system: Mus musculus; test: Percent increase in life span of female DBA2 mice subcutaneously inoculated with L1210 leukemia at 11 mg/kg/day, iv
[23] = test system: Mus musculus; test: Percent increase in life span of female DBA2 mice subcutaneously inoculated with L1210 leukemia at 10 mg/kg/day, iv
[24] = test system: Mus musculus; test: Chemotherapeutic activity was evaluated by measuring the percent increase in life span of female DBA2 mice intravenously inoculated with L1210 leukemia at 50(mg/kg)/day, iv; format: functional; method in brief: as §1
[25] = test system: Mus musculus; test: Chemotherapeutic activity was evaluated by measuring number of survivors on day 30 / total number of mice at 50(mg/kg)/day, iv; 0/7; format: functional; method in brief: as §1
[26] = test system: Mus musculus; test: Chemotherapeutic activity was evaluated by measuring number of survivors on day 30 / total number of mice at 60 mg/kg/day, sc; 0/18; format: functional
[27] = test system: Mus musculus; test: Chemotherapeutic activity was evaluated by measuring percent change in weight on day 8 at 50(mg/kg)/day, iv; format: functional; method in brief: as §2
[28] = test system: Mus musculus; test: Chemotherapeutic activity was evaluated by measuring percent change in weight on day 8 at 60 mg/kg/day, sc; format: functional; method in brief: as §3
[29] = test system: Mus musculus; test: Chemotherapeutic activity was evaluated by measuring percent change in weight on day 8 at 66 mg/kg/day, sc; format: functional; method in brief: as §3
[30] = test system: Mus musculus; test: Chemotherapeutic activity was evaluated by measuring number of survivors on day 30 / total number of mice at 66 mg/kg/day, sc; 0/9; format: functional
[31] = test system: Mus musculus; test: Chemotherapeutic activity was evaluated by measuring mean tumor diameter on day 8 at 60 mg/kg/day, iv
[32] = test system: Mus musculus; test: Chemotherapeutic activity was evaluated by measuring mean tumor diameter on day 8 at 66 mg/kg/day, iv
[33] = test system: Mus musculus; test: Chemotherapeutic activity was evaluated by measuring mean tumor diameter on day 12 at 66 mg/kg/day, iv
[34] = test system: Mus musculus; test: Percent increase in life span of female DBA2 mice subcutaneously inoculated with L1210 leukemia at 60 mg/kg/day, iv
[35] = test system: Mus musculus; test: Percent increase in life span of female DBA2 mice subcutaneously inoculated with L1210 leukemia at 66 mg/kg/day, iv

For COc1cccc2c1C(=O)c1c(O)c3c(c(O)c1C2=O)C[C@@](O)(C(C)=O)C[C@@H]3O[C@H]1C[C@H](N)[C@H](O)[C@H](C)O1 [DAUNORUBICIN], the Increase in life-span [1] was 42%, the Increase in life-span [2] was 66% and the Increase in life-span [3] was 123%. For the same compound, the Diameter [4] was 2 mm, the Increase in life-span [5] was 83% and the Survivors [6] was 0. The Survivors [7] was 0, the Survivors [8] was 0 and the Survivors [9] was 3. It also gave a Survivors [10] of 6, a Survivors [11] of 3 and a Weight change [12] of -1.1%. For the same compound, the Weight change [13] was -4.3%, the Weight change [14] was -3.2% and the Weight change [15] was -5.9%. The Weight change [16] was -8.4%, the Weight change [17] was -6.3% and the Diameter [18] was 0.3 mm. The Diameter [19] was 0.4 mm, the Diameter [20] was 4.1 mm and the Diameter [21] was 2.9 mm. The Increase in life-span [22] was 67% and the Increase in life-span [23] was 65%.

For COc1cccc2c1C(=O)c1c(O)c3c(c(O)c1C2=O)C[C@@](O)(C(C)=O)C[C@@H]3O[C@H]1C[C@H](NC(=O)[C@H](C)N)[C@H](O)[C@H](C)O1, the Increase in life-span [24] was 14%, the Survivors [25] was 0 and the Survivors [26] was 0. It also gave a Weight change [27] of -4.4%, a Weight change [28] of -5.9% and a Weight change [29] of -8.5%. For the same compound, the Survivors [30] was 0, the Diameter [31] was 1.3 mm and the Diameter [32] was 0 mm. For the same compound, the Diameter [33] was 4.2 mm, the Increase in life-span [34] was 37% and the Increase in life-span [35] was 61%.
